This is an account of results in ChEMBL document CHEMBL3627626, “6-Substituted Pyrrolo[2,3-d]pyrimidine Thienoyl Regioisomers as Targeted Antifolates for Folate Receptor α and the Proton-Coupled Folate Transporter in Human Tumors” (J Med Chem, 2015).

In data set [1] the test system is KB. Nature of the data set: Antiproliferative activity against human KB cells expressing FRalpha/PCFT/RFC assessed as cell growth inhibition after 96 hrs by CellTiter-Blue assay. It counts as functional, cell-based. Background: The colour change of resazurin is a common sign of viable cells or microbes.
For data set [2], the target named is T1, Trifunctional purine biosynthetic protein adenosine-3 (Homo sapiens) (UniProt P22102).
T1 sequence (whole entry): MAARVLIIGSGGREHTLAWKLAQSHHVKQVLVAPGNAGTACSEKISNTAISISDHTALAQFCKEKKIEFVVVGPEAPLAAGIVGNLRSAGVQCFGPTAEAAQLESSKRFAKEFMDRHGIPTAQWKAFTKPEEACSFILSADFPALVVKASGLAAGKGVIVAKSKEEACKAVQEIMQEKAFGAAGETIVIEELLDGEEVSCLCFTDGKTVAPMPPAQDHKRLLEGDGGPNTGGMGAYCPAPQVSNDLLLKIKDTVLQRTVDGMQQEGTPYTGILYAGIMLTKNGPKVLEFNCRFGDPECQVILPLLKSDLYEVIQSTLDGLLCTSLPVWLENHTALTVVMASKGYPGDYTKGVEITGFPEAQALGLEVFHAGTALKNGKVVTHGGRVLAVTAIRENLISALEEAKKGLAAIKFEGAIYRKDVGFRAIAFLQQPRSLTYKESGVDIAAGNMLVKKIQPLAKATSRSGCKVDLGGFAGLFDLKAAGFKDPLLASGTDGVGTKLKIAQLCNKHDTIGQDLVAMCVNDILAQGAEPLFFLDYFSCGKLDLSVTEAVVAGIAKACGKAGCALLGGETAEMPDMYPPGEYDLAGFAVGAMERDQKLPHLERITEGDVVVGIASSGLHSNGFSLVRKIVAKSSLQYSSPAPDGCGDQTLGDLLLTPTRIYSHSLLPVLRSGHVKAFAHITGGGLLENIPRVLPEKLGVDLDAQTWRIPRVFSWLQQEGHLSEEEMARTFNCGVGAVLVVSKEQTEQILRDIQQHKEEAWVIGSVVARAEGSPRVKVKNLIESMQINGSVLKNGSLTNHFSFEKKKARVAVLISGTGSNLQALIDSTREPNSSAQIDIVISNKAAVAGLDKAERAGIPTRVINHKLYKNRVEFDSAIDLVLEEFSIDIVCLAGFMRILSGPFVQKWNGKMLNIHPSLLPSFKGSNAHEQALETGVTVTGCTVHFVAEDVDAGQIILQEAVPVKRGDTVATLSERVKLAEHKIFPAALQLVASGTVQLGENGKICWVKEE
The data set is described as follows: Inhibition of GARFTase in human KB cells expressing FRalpha/PCFT/RFC assessed as cell growth inhibition after 96 hrs by CellTiter-Blue assay in presence of thymidine. It counts as cell-based.

Data set [3] deals with SK-OV-3. The data set is described as follows: Antiproliferative activity against human SKOV3 cells after 96 hrs by CellTiter-Blue assay in presence of 200 nM folic acid. The data set is classed as functional, cell-based. To be noted: SK-OV-3, 96 h. In outline: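 IGROV1 and SKOV3 cells plated at ~2500–5000 cells/well in folate-free RPMI 1640 with 10% dialyzed FBS, antibiotics and 2 nM LCV, over a range of drug concentrations, ±200 nM folic acid in parallel. Incubated up to 96 h. Viability read by Cell Titer Blue fluorescence (ex 560/em 590 nm).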

The target in data set [4] is Folate receptor alpha (Homo sapiens) (UniProt P15328). The data set is described as follows: Displacement of [3H]-folic acid from human FRalpha expressed in Chinese hamster RT16 cells after 15 mins relative to folic acid. The data set is classed as cell-based. The method, boiled down: (§1)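 Competitive binding to surface folate receptor on RT16 (FRα) or D4 (FRβ) CHO cells. Cells were acid-washed (pH 3.5) to strip bound folate, then incubated in HEPES-buffered saline pH 7.4 with 50 nM [3H]folic acid plus unlabeled ligand (0–1000 nM) for 15 min at 0 °C. Bound label was normalised to protein. Affinity is the inverse molar ratio for 50% displacement, with folic acid set to 1. Mean of 4–10 experiments ±SE.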
Folate receptor alpha (Homo sapiens), sequence (P15328 25-234 limits assumed): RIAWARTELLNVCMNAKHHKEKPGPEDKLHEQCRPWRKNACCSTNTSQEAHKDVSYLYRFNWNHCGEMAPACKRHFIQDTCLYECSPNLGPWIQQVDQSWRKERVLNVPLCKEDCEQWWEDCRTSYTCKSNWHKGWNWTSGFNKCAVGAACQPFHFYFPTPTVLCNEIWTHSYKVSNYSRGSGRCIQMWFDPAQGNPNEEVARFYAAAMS

Data set [5] has as its system SK-OV-3. Nature of the data set: Antitumor activity against human SKOV3 cells expressing RFC/PCFT/FRalpha xenografted in folate-deficient diet fed NCR SCID mouse assessed as log10 of gross cell killing at 16 mg/kg, iv administered every 4 days on day 3, 7, 11 measured twice per week. The data set is classed as functional. In outline: (§2)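 Ten-week-old female NCR SCID mice, fed a folate-deficient or standard folate-replete diet, were implanted subcutaneously and bilaterally with SKOV3 tumour fragments. Randomised at 5 mice/group. Dosed intravenously, 0.2 mL per injection, in 5% ethanol/1% Tween-80/0.5% NaHCO3 in water at pH 6.5, on days 3, 7 and 11. Tumours measured twice weekly and mice weighed daily. T/C taken on day 21; growth delay and log cell kill also reported.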
On the technique in general: Xenograft models place foreign cells or tissue in a host animal.

The subject of data set [6] is R2. The data set is described as follows: Cytotoxicity against PCFT-null Chinese hamster R2 cells assessed as cell growth inhibition after 96 hrs by CellTiter-Blue assay. The data set is classed as cell-based, Cricetulus griseus. To be noted: R2, 96 h.
Data set [7] concerns KB. Nature of the data set: Antiproliferative activity against human KB cells expressing FRalpha/PCFT/RFC assessed as cell growth inhibition after 96 hrs by CellTiter-Blue assay in presence of 200 nM folic acid. The data set is classed as functional, cell-based.
In data set [8] the test system is SK-OV-3. The data set is described as follows: Antitumor activity against human SKOV3 cells expressing RFC/PCFT/FRalpha xenografted in folate-replete diet fed NCR SCID mouse assessed as tumor growth inhibition at 16 mg/kg, iv administered every 4 days on day 3, 7, 11 measured on day 21 relative to control. The data set is classed as functional. In outline: as §2

The next data set has as its system PC43-10. Nature of the data set: Selectivity ratio of IC50 for human RFC expressed in Chinese hamster PC43-10 cells assessed as cell growth inhibition to IC50 for human PCFT expressed in Chinese hamster R2/PCFT4 cells assessed as cell growth inhibition. It counts as cell-based.
Data set [9] addresses Folate receptor beta (Homo sapiens) (UniProt P14207). Nature of the data set: Displacement of [3H]-folic acid from human FRbeta expressed in Chinese hamster D4 cells after 15 mins relative to folic acid. It counts as cell-based. In outline:
as §1
In general terms: Loss of bound radioactivity is the signal in a displacement assay; it reports binding, not function.

Data set [10] has as its system R2. The data set is described as follows: Cellular uptake in PCFT-null Chinese hamster R2 cells at 0.5 uM at 37 degC at pH 5.5 measured over 2 mins. The data set is classed as ADME, cell-based, Cricetulus griseus. To be noted: r2, pH 5.5, 2 min. The method, boiled down:
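R2/PCFT4 or PCFT-null R2 CHO cells were grown in suspension from spinner flasks. Uptake of 0.5 μM [3H]drug measured over 2 min at 37 °C in MES-buffered saline pH 5.5, with or without 10 μM unlabeled competitor. Uptake was quenched with ice-cold DPBS and cells solubilised in NaOH. Results are pmol/mg protein, mean ±SEM of three experiments.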

Data set [11] addresses T1, Trifunctional purine biosynthetic protein adenosine-3 (Homo sapiens). The data set is described as follows: Inhibition of GARFTase in human KB cells expressing FRalpha/PCFT/RFC assessed as cell growth inhibition after 96 hrs by CellTiter-Blue assay in presence of adenosine. The data set is classed as cell-based.
The test system of data set [12] is SK-OV-3. The data set is described as follows: Antitumor activity against human SKOV3 cells expressing RFC/PCFT/FRalpha xenografted in folate-deficient diet fed NCR SCID mouse assessed as tumor growth inhibition at 16 mg/kg, iv administered every 4 days on day 3, 7, 11 measured on day 21 relative to control. It counts as functional. In outline:
as §2

The source made the active and inactive calls. The calls are words filed in the database; no cut-off is given here.

Folate receptor beta (Homo sapiens), sequence (P14207 17-230 limits assumed): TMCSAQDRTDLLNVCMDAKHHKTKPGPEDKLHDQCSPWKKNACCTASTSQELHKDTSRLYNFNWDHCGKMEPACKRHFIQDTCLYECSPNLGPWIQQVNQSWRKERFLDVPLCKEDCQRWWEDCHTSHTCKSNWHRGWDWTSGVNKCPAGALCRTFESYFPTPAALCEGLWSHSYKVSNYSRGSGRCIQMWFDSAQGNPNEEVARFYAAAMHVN

As for `Nc1nc2[nH]c(CCCc3cc(C(=O)N[C@@H](CCC(=O)O)C(=O)O)cs3)cc2c(=O)[nH]1`, the IC50 is 0.09 nM with KB [1], 76 nM in the data set with SK-OV-3 [3], 290 nM in the data set with R2 [6] and 105 nM in the data set on KB [7]. Also, the inhibition entry in [2] is “Active”. In addition, the Activity turned out to be 60% in [4] and 35% in data set [9]. Moreover, the LCK with SK-OV-3 [5] was 1.9. For the same compound, the T/C was 69% in the data set with SK-OV-3 [8] and 15% with SK-OV-3 [12]. Further, the Ratio IC50 with PC43-10 came to 29. For the same compound, the Drug uptake result with R2 [10] was “Not Active”. Moreover, in [11], the inhibition result was “inactive”.

Broadly, the IC50 is the concentration at which inhibition is half-maximal. As usually defined, the T/C is the ratio of treated to control.
